Results reported in ChEMBL document CHEMBL1154714, “Design and synthesis of novel P2 substituents in diol-based HIV protease inhibitors” (Eur J Med Chem, 2010).
Blank lines part the entries; values can stand above or below the compound they belong to.

Assays:
Protease [1] = molecular target: T1, Protease (Human immunodeficiency virus 1, UniProt Q9YQ12); experiment: Inhibition of HIV1 recombinant protease by fluorometric assay
Outline: (§1)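 HIV-1 protease was cloned and expressed heterologously in E. coli. K_i values were determined in a fluorometric assay.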

[2] = tested on: Human immunodeficiency virus 1; experiment: Antiviral activity against HIV1 3B bearing protease with M46I, V82F and I84V mutation infected in human MT4 cells assessed as inhibition of virus-induced cytopathic effect after 5 days by XTT assay; type: functional, organism-based; settings: Human immunodeficiency virus 1, 3B, MT4, 120 h
Outline: (§2)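 HIV IIIb resistant variant (M46I, V82F, I84V) obtained after 20 passages in MT4 cells under rising ritonavir. MT4 cells (2×10⁴/well) received 5-fold serial compound dilutions together with 20–50 TCID of wild-type or mutant IIIb. After 5 days, cytopathic effect was read as viability by XTT. EC50 was taken from dose-response curves of percent cytoprotection.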

[3] = tested on: Human immunodeficiency virus 1; experiment: Antiviral activity against HIV1 3B bearing wild type protease infected in human MT4 cells assessed as inhibition of virus-induced cytopathic effect after 5 days by XTT assay; type: functional, organism-based; settings: Human immunodeficiency virus 1, 3B, MT4, 120 h
Outline: (§3)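 MT-4 cells (2 ×10⁴ cells/well) got 5-fold serial compound dilutions together with 20–50 TCID of HIV IIIb. The virus was wild type, or an M46I/V82F/I84V mutant isolated after 20 passages of IIIb in MT4 cells under increasing ritonavir. Cell viability was read with XTT after five days. EC₅₀ came from dose–response curves of percent cytoprotection.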

[4] = tested on: Human immunodeficiency virus 1; experiment: Ratio of EC50 for HIV1 3B bearing protease with M46I, V82F and I84V mutation to EC50 for HIV1 3B bearing wild type protease; type: functional; outline: as §2
Protease [5] = molecular target: T1, Protease; experiment: Inhibition of HIV1 protease; outline: as §1
[6] = Apparent permeability across human Caco-2 cell membrane; type: ADME, cell-based
[7] = tested on: Human immunodeficiency virus 1; experiment: Antiviral activity against HIV1; type: functional, organism-based; outline: as §3

T1 sequence (Q9YQ12 whole entry): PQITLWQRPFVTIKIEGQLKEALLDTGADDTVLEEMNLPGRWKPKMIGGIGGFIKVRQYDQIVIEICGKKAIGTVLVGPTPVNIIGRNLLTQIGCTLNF

Compound: CNC(=O)[C@H](NC(=O)[C@H](OCc1ccccc1)[C@H](O)[C@@H](O)[C@@H](OCc1ccccc1)C(=O)N[C@H]1c2ccccc2C[C@H]1O)C1COC1
Ki (Protease [1]): 99 nM
EC50 [2]: > 10000 nM
EC50 [3]: > 10000 nM

Compound: CNC(=O)[C@H](CCOC)NC(=O)[C@H](OCc1ccccc1)[C@H](O)[C@@H](O)[C@@H](OCc1ccccc1)C(=O)N[C@H]1c2ccccc2C[C@H]1O
Ki (Protease [1]): 10 nM
EC50 [2]: 6900 nM
Ratio EC50 [4]: 3
EC50 [3]: 1800 nM

Compound: CNC(=O)[C@@H](NC(=O)[C@H](OCc1ccccc1)[C@H](O)[C@@H](O)[C@@H](OCc1ccccc1)C(=O)N[C@H]1c2ccccc2C[C@H]1O)C1COC1
Ki (Protease [1]): 10 nM
EC50 [2]: > 10000 nM
Ratio EC50 [4]: > 1.6
EC50 [3]: 5400 nM

Compound: CNC(=O)[C@@H](NC(=O)[C@H](OCc1ccccc1)[C@H](O)[C@@H](O)[C@@H](OCc1ccccc1)C(=O)N[C@H]1c2ccccc2C[C@H]1O)C(C)COC (single isomer, unassigned; 4e)
Ki (Protease [1]): 0.7 nM
EC50 [2]: 1300 nM
Ratio EC50 [4]: 4
EC50 [3]: 330 nM

Compound: CNC(=O)[C@@H](NC(=O)[C@H](OCc1ccccc1)[C@H](O)[C@@H](O)[C@@H](OCc1ccccc1)C(=O)N[C@H]1c2ccccc2C[C@H]1O)C(C)COC (single isomer, unassigned; 4d)
Ki (Protease [1]): 18 nM
EC50 [2]: > 10000 nM
Ratio EC50 [4]: > 2
EC50 [3]: 3500 nM

Compound: CNC(=O)[C@@H](NC(=O)[C@H](OCc1ccccc1)[C@H](O)[C@@H](O)[C@@H](OCc1ccccc1)C(=O)N[C@H]1c2ccccc2C[C@H]1O)C(C)C
Ki (Protease [1]): 0.2 nM
EC50 [2]: 1200 nM
Ratio EC50 [4]: 9
Ki (Protease [5]): 0.2 nM
EC50 [3]: 140 nM
Papp [6]: 1.4 ×10⁻⁶ cm/s
EC50 [7]: 140 nM

Ki (Protease [5]): 0.6 nM
EC50 [7]: 100 nM
Compound: O=C(N[C@H]1c2ccccc2C[C@H]1O)[C@H](OCc1ccccc1)[C@H](O)[C@@H](O)[C@@H](OCc1ccccc1)C(=O)N[C@H]1c2ccccc2C[C@H]1O

Compound: CC(C)[C@H](NC(=O)[C@H](OCc1ccccc1)[C@H](O)[C@@H](O)[C@@H](OCc1ccccc1)C(=O)N[C@H]1c2ccccc2C[C@H]1O)C(=O)NCC(F)(F)F
Ki (Protease [1]): 1.9 nM
EC50 [2]: 920 nM
Ratio EC50 [4]: 5
EC50 [3]: 150 nM
Papp [6]: 2.9 ×10⁻⁶ cm/s

Compound: COCCNC(=O)[C@@H](NC(=O)[C@H](OCc1ccccc1)[C@H](O)[C@@H](O)[C@@H](OCc1ccccc1)C(=O)N[C@H]1c2ccccc2C[C@H]1O)C(C)C
Ki (Protease [1]): 2.3 nM
EC50 [2]: 1200 nM
Ratio EC50 [4]: 5
EC50 [3]: 250 nM

Compound: CC(C)[C@H](NC(=O)[C@H](OCc1ccccc1)[C@H](O)[C@@H](O)[C@@H](OCc1ccccc1)C(=O)N[C@H]1c2ccccc2C[C@H]1O)C(=O)NCCF
Ki (Protease [1]): 1 nM
EC50 [2]: 440 nM
Ratio EC50 [4]: 3
EC50 [3]: 170 nM
Papp [6]: 1.6 ×10⁻⁶ cm/s
